According to PubChem BioAssay AID463111 (Johns Hopkins Ion Channel Center, 2010):
Hit rate of the full screen: of about 310,000 compounds, about 2,800 (0.9%) were called active.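 Rule for the calls: active = B-score of the integrated calcium signal more than 4 SD below the library mean, with starting fluorescence not abnormally high; inactive = the rest.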 Only a selection was taken, and actives are over-represented in it overall.

Experiment: RGS4 potentiators or activators, primary screen, cell-based, HEK293 M3R inducible RGS4, calcium flux (AID 463111);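 for B-score: negative B-score means reduced calcium response which marks RGS4 activation or potentiation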
Conditions: HEK293 M3R/inducible RGS4, carbachol calcium flux Fluo4, at 10 µM; hits give low values
Procedure, shortened: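 Assay system: HEK293 FlpIn-TREx cells, stable M3R, doxycycline-inducible RGS4 / Probe or stimulus: carbachol, ECmax concentration / Times: overnight RGS4 induction, 30 min dye load 37 °C, 20 min compound RT / Signal: kinetic calcium fluorescence imaging with Fluo4-AM dye, 2 µM / Measure: Agonist-evoked peak-minus-minimum fluorescence over baseline, integrated ratio, B score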
With `O=[N+]([O-])c1ccccc1OCCCCN1CCCCC1` the B-score was “inactive”.
With `COc1cc(NS(=O)(=O)c2ccc(NC(=O)CN3C(=O)c4ccccc4C3=O)cc2)ncn1` the B-score was “inactive”.
In the case of `CN(Cc1ccccc1)c1nc2c(c(=O)[nH]c(=O)n2C)n1CCSc1nc2ccccc2[nH]1`, the B-score is reported as “inactive”.
With `COc1cc(/C=C2/SC(=S)N(Cc3ccccc3)C2=O)cc(OC)c1O` the B-score was “inactive”.
For `CCN(CC)CCN(C(=O)c1ccc(S(=O)(=O)N2CCOCC2)cc1)c1nc2cc3c(cc2s1)OCCO3`, the B-score was “inactive”.
For `COc1cccc(NC(=S)C(C#N)=C2N(C)c3ccccc3N2C)c1`, the B-score was “inactive”.
For `O=C(N/N=C/c1ccc(O)c(O)c1)C1c2ccccc2Oc2ccccc21`, the B-score was “inactive”.
With `O=C(N/N=C/c1cccc(OCc2ccccc2)c1)c1ccc(Br)o1` the B-score was -7.35 (active).
With `CCN(Cc1ccncc1)C(=O)CCc1ccccc1` the B-score was “inactive”.
For `COC(=O)c1cccc(C(=O)N2CCC(CCC(=O)NCc3ccc(F)cc3)CC2)c1`, the B-score was “inactive”.
With `CNC(=O)c1[nH]cnc1C(=O)N[C@@H](CC(C)C)C(=O)OCc1ccccc1` the B-score was “inactive”.
With `CCOC(=O)N1CCN(C(=O)c2ccc(S(=O)(=O)Nc3cccc(C(F)(F)F)c3)cc2)CC1` the B-score was “inactive”.
With `O=C(COC(=O)c1cnccn1)Nc1ccc(Cl)cc1C(F)(F)F` the B-score was “inactive”.
In the case of `Cc1ccc(N(Cc2ccccc2O)C(=O)c2ccccc2F)cc1`, the B-score is reported as “inactive”.
In the case of `COCCCNC(=O)CNC(=O)c1nn(-c2ccc(OC)cc2)c(=O)c2ccccc12`, the B-score is reported as “inactive”.
For `C=CCn1c(SCc2ccc(Cl)c(Cl)c2)nnc1C(CO)NC(=O)c1ccc(OC)cc1` (stereo not given), the B-score was “inactive”.
With `Cc1onc(C(=O)NN)c1C(=O)N1CCN(C(c2ccccc2)c2ccccc2)CC1` the B-score was “inactive”.
For `Cc1ccc(C)c(N2CCN(C(=O)Cn3ncn4cccc4c3=O)CC2)c1`, the B-score was “inactive”.
With `N=c1c2c3c(sc2ncn1N)CCCCC3` the B-score was “inactive”.
For `O=C(c1cc2ccccc2o1)N1CCN(Cc2ccccc2)CC1`, the B-score was “inactive”.
For `CC1=C(C(=O)OC2CCCCC2)C(c2cccnc2)n2ncnc2N1` (stereo not given), the B-score was “inactive”.
With `Cc1ccc(C)c(NC(=O)NNC(=O)c2ccc3ccccc3c2O)c1` the B-score was “inactive”.
In the case of `NC1=NC(c2ccc([N+](=O)[O-])cc2)N(c2ccc(F)cc2)C(N)=N1` (stereo not given), the B-score is reported as “inactive”.
With `CCCCn1c(N)c(N(CC)C(=O)c2ccccc2C(F)(F)F)c(=O)[nH]c1=O` the B-score was “inactive”.
For `CN(C(=O)CN1C(=O)CCSc2ccc(S(=O)(=O)N3CCCC3)cc21)c1ccccc1`, the B-score was “inactive”.
For `O=S(=O)(c1ccc(Br)cc1)n1ccc2ccccc21`, the B-score was -7.7 (active).
With `O=C(Cc1ccc(F)cc1)N1CCN=C1SCc1cccc([N+](=O)[O-])c1` the B-score was “inactive”.
With `Cc1ccc(OC(=O)c2ccccc2C(=O)OCC(F)(F)C(F)F)cc1` the B-score was “inactive”.
With `CCOC(=O)c1c(NC(=O)C2CC=CCC2C(=O)O)sc(C)c1CC` (stereo not given) the B-score was “inactive”.
For `Cc1cccc(-c2nc(Nc3ccc(O)cc3)c3ccccc3n2)c1`, the B-score was -8.56 (active).
With `CN(C)S(=O)(=O)N1CCC(Oc2cccc(C(=O)NCCCC3CCCC3)c2)CC1` the B-score was -7.71 (active).
In the case of `Cc1ccc(OCCCCN2CCCCC2)c(Br)c1`, the B-score is reported as -7.76 (active).
With `CC1(C)CC(=O)C=C(N2CCOCC2)C1` the B-score was “inactive”.
For `Cc1ccc(SCC(=O)c2cc(C)c(OC(=S)N(C)C)c(C)c2)cc1`, the B-score was -8.33 (active).
With `CCCCC(=O)NNC(=S)NC(=O)C(c1ccccc1)c1ccccc1` the B-score was -9.53 (active).
For `COn1c(-c2ccc(Cl)cc2Cl)nc2ncccc21`, the B-score was “inactive”.
For `OCCC1CN(Cc2ccc3nsnc3c2)CCN1C1CCCC1` (stereo not given), the B-score was -8.81 (active).
With `COCCCNc1nc2ccccc2nc1NS(=O)(=O)c1ccc(F)cc1` the B-score was “inactive”.
With `Nc1nc(SCc2cccc(Br)c2)n[nH]1` the B-score was “inactive”.
With `CCCCCCCC(=O)NC(Nc1ccccc1OC)C(Cl)(Cl)Cl` (stereo not given) the B-score was -8.57 (active).
With `Cc1cc(S(=O)(=O)Nc2ccc(C(=O)NCC(c3ccco3)N3CCCC3)cc2)ccc1F` (stereo not given) the B-score was “inactive”.
For `CCOc1cccc(NC(=O)Cn2nc(-c3ccc4c(c3)OCCO4)ccc2=O)c1`, the B-score was “inactive”.
In the case of `COc1ccc(CN2CCCC(C(=O)c3ccc(Cl)cc3)C2)cc1Cn1cncn1` (stereo not given), the B-score is reported as -10.3 (active).
For `COc1ccc(CNC(=O)C(c2ccc(O)cc2)N(Cc2ccco2)C(=O)c2snc(C(N)=O)c2N)cc1` (stereo not given), the B-score was “inactive”.
For `Cc1ccnc(SCCn2c(N(C)Cc3ccccc3)nc3c2c(=O)n(C)c(=O)n3C)n1`, the B-score was -7.93 (active).
